Most compounds without a hit are left out; they make up all but 2.8% or so of the library.
HTRA1 inhibitor = blocks human HTRA1 serine peptidase; Q92743; recombinant HTRA1, FP-rhodamine activity-based probe, fluorescence polarization; inhibition, % at 5.96 µM; hit rate 0.5% among 340,000; in the data active means inhibition above about 36%
pPAFAH FP inh = inhibitors of human plasma PAF acetylhydrolase (pPAFAH); hit rate 1.5% among 330,000; AID 463082; Q13093; inhibition, % at 3.39 µM; recombinant pPAFAH, FP-rhodamine probe fluorescence polarization;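 active means inhibition above the mean inhibition across the screen plus 3 SD, cut at about 25% in these data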;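 further: inhibitors block binding of the rhodamine activity-based probe so polarization drops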
Target sequence (Q13093 whole entry, looked up): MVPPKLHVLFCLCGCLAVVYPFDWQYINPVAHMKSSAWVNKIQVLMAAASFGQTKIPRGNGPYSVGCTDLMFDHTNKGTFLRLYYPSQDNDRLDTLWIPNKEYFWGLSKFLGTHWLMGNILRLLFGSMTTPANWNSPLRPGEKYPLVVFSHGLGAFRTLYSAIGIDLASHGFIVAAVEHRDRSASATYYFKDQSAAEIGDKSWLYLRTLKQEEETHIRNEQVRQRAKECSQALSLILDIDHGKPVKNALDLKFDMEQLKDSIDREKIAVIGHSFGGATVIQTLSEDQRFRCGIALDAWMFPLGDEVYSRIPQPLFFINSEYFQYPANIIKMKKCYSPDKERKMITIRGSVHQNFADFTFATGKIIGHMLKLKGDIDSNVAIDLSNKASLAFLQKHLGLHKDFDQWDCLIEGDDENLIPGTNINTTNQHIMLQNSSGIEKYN
PAFAH2 inh = inhibitors of human PAFAH2 | recombinant PAFAH2, FP-rhodamine activity probe, fluorescence polarization | inhibition, % at 3.39 µM | Q99487 | hit rate 0.99% among 340,000;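 active means inhibition above the mean over all tested compounds plus 3 SD, cut at about 30% in these data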;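 further: inhibitors block probe labeling of enzyme so polarization drops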
mABHD4 FP = ABHD4 (mouse) inhibition, primary FP screen; Q8VD66; purified mABHD4, FP-Rh probe fluorescence polarization; inhibition, % at 8.92 µM; hit rate 0.54% among 370,000;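 active means inhibition exceeding the mean over every tested compound plus 3 SD, cut at about 30% in these data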
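Test system: mouse ABHD4 enzyme, wild type. Reagent: FP-Rh fluorescent activity-based probe, added after compound pre-incubation. Timing: pre-incubation 45 min, probe exposure 60 min, at 25 °C. Technique: FP readout, ex 525 nm / em 598 nm. Benchmarks: high control S159A mutant with DMSO, low control median of compound wells.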
PAFAH1B3 FP inh = inhibitors of human PAFAH1B3. Q15102. recombinant PAFAH1B3, FP-rhodamine probe, fluorescence polarization. inhibition, % at 3.39 µM. hit rate 0.28% among 340,000;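 active means inhibition above the screen-wide average of all tested compounds plus 3 SD, cut at about 25% in these data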
PAFAH1B2 inh = inhibitors of human PAFAH1B2 | recombinant PAFAH1B2, FP-rhodamine activity probe, fluorescence polarization | inhibition, % at 3.39 µM | hit rate 1.2% among 340,000 | P68402;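 active means inhibition above the mean of all tested compounds plus 3 SD, cut at about 24% in these data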
HTRA1 inh conf = HTRA1 (human) inhibition, confirmation; shares compounds with HTRA1 inhibitor; recombinant HTRA1, FP-rhodamine activity-based probe, fluorescence polarization; inhibition, % at 5.96 µM; hit rate 66% among 1,600;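 active means mean inhibition over three repeats above a set limit taken from the earlier primary screen, cut at about 37% in these data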;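 further: inhibitors block probe binding so polarization drops and inhibition rises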
Each line names hits and unclear results; the compound was inactive in the other large screens (follow-up assays come after a bar, where shown).

Cc1cc(Cl)ccc1OCCCC(=O)NNC(=O)c1ccccc1O	HTRA1 inhibitor 39, pPAFAH FP inh 29 | HTRA1 inh conf 52
COc1ccc(-c2csc(N)n2)cc1	none
Cc1cc(C)c2nc(NNC(=O)c3ccc(S(=O)(=O)N4CCCC(C)C4)cc3)sc2c1 (stereo unspecified)	HTRA1 inhibitor 51, pPAFAH FP inh 29 | HTRA1 inh conf 54
Cc1ccc(-c2cc(C(=O)NN=Cc3ccc(N(C)C)cc3)[nH]n2)cc1C	none (no result: HTRA1 inhibitor, pPAFAH FP inh, PAFAH2 inh, PAFAH1B3 FP inh, PAFAH1B2 inh)
CN(Cc1ccccc1)C(=O)OCc1cn(Cc2ccc(Cl)cc2)nn1	none (no result: HTRA1 inhibitor, pPAFAH FP inh, PAFAH2 inh, PAFAH1B3 FP inh, PAFAH1B2 inh)
CC(=O)c1ccc(NC(=O)CC2Nc3cccc4cccc(c34)NC2=O)cc1 (stereo unspecified)	HTRA1 inhibitor 57 | HTRA1 inh conf inactive
CCC[n+]1c(C)sc2c3c(ccc21)CCCC3	HTRA1 inhibitor 46 (no result: mABHD4 FP) | HTRA1 inh conf 50
O=C(COC(=O)C1CCN(c2ccc(C(F)(F)F)cn2)CC1)NCc1ccc(Cl)cc1Cl	none
Cc1cccc(NC(=O)CCNS(=O)(=O)c2ccc(Cl)cc2)c1	none
Oc1c(C(c2ccccn2)N2CCCCC2)cc(Cl)c2cccnc12 (stereo unspecified)	HTRA1 inhibitor 53 | HTRA1 inh conf 55
c1ccc(CN2CCC(=NNc3nc4ccccc4[nH]3)CC2)cc1	HTRA1 inhibitor 37 | HTRA1 inh conf inactive
COc1ccccc1NC(=S)NCCSc1ccc(Cl)cc1	none
O=C1CC(Nc2ccc(N3CCOCC3)cc2)C(=O)N1Cc1ccccc1 (stereo unspecified)	HTRA1 inhibitor 49, pPAFAH FP inh 34, mABHD4 FP 49 | HTRA1 inh conf inactive
Cc1cc(C)cc(-c2c(C(=O)c3ccccc3)[nH]c(N)c2C(=O)NCCc2c[nH]c3ccccc23)c1	none (no result: HTRA1 inhibitor, pPAFAH FP inh, PAFAH2 inh, PAFAH1B3 FP inh, PAFAH1B2 inh)
CCCSC1=N/C(=C\c2ccsc2)C(=O)S1	none
Cc1ccc(Nc2c(-c3ccccn3)nc3cccc(C)n23)cc1	HTRA1 inhibitor 62 | HTRA1 inh conf 67
COc1ccc(S(=O)(=O)NC(C)CCc2ccccc2)cc1 (stereo unspecified)	none
Cc1cc(C)c2nc(NNC(=O)c3ccc(S(=O)(=O)N4CC(C)CC(C)C4)cc3)sc2c1 (stereo unspecified)	HTRA1 inhibitor 54 | HTRA1 inh conf 61
COc1ccc(C2CC3(O)NC(=O)C(C#N)(C3C)C2(C#N)C#N)cc1 (stereo unspecified)	none (no result: HTRA1 inhibitor, PAFAH2 inh, PAFAH1B3 FP inh, PAFAH1B2 inh)
CC(C)[C@H](NC(=O)C1CCCC1)C(=O)N1CCC[C@H]1C(=O)NCCc1ccccc1Cl	none (no result: HTRA1 inhibitor, pPAFAH FP inh, PAFAH2 inh, PAFAH1B3 FP inh, PAFAH1B2 inh)
Cc1ccc2nc(NNC(=O)c3ccc(S(=O)(=O)N4CCc5ccccc5C4)cc3)sc2c1	HTRA1 inhibitor 49 | HTRA1 inh conf inactive
Cc1ccc(Cn2c(C(C)Nc3nc(-c4ccc(Cl)c([N+](=O)[O-])c4)cs3)nc3cc(C(F)(F)F)ccc32)cc1 (stereo unspecified)	none
CC1(C)CC(Nc2ccc(Nc3ccccc3)cc2)CC(C)(C)N1	HTRA1 inhibitor 42 (no result: pPAFAH FP inh) | HTRA1 inh conf 54
Cc1ccc2c(c1)c(=O)c1c3n2CCN(C(=O)CCl)C3CC1 (stereo unspecified)	HTRA1 inhibitor 48 | HTRA1 inh conf inactive
O=C(O)c1ccccc1/C=N/Nc1ccc(S(=O)(=O)N2CCCC2)cc1[N+](=O)[O-]	none
CN1CC=C(c2ccc(C(F)(F)F)cc2)N(c2ccccc2)C1=O	none (no result: HTRA1 inhibitor, pPAFAH FP inh, PAFAH2 inh, PAFAH1B3 FP inh, PAFAH1B2 inh)
Cc1cccc2sc(NNC(=O)c3ccc(S(=O)(=O)N4CC(C)CC(C)C4)cc3)nc12 (stereo unspecified)	HTRA1 inhibitor 60 | HTRA1 inh conf 41
CN1CCN(C(c2ccc(Cl)cc2)c2cc(Cl)c3cccnc3c2O)CC1 (stereo unspecified)	HTRA1 inhibitor 43 | HTRA1 inh conf 87
CN(C)c1ccc(NC(=O)c2cccc(C(=O)Nc3ccc(N(C)C)cc3)n2)cc1	HTRA1 inhibitor 44, pPAFAH FP inh 26 | HTRA1 inh conf 65
COc1cc(NC(C)CCc2ccccc2)cc(OC)c1OC (stereo unspecified)	HTRA1 inhibitor 40 | HTRA1 inh conf inactive
